{"source": "ChEMBL document CHEMBL4312027", "about": "“Synthesis, characterization, and biological activity of a triphenylphosphonium-containing imidazolium salt against select bladder cancer cell lines” (Eur J Med Chem, 2020)", "key": {"ACHN": {"tested_on": "ACHN", "experiment": "Growth inhibition of human ACHN cells assessed as growth percent at 10 uM incubated for 48 hrs by sulforhodamine B assay relative to control", "type": "functional", "conditions": "read-out: Activity"}, "HOP-92": {"tested_on": "HOP-92", "experiment": "Growth inhibition of human HOP92 cells assessed as growth percent at 10 uM incubated for 48 hrs by sulforhodamine B assay relative to control", "type": "functional", "conditions": "HOP-92, 48 h, read-out: Activity"}, "SW780": {"tested_on": "SW780", "experiment": "Growth inhibition of human SW780 cells measured after 1 hr by Celltiter-Glo luminescent cell viability assay", "type": "functional", "conditions": "SW780, 1 h", "method_in_brief": "(§1)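 Cells seeded 10000/well, 24 h, then exposed in ATCC-recommended medium to 62.5–2000 μM (two-fold steps) or vehicle for the set time (5–60 min), then normal medium. After 24 h, plates equilibrated 30 min at room temperature, CellTiter-Glo added, 2 min at room temperature, luminescence read. Survival relative to vehicle control; quadruplicate.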"}, "RPMI-8226": {"tested_on": "RPMI-8226", "experiment": "Growth inhibition of human RPMI8226 cells assessed as growth percent at 10 uM incubated for 48 hrs by sulforhodamine B assay relative to control", "type": "functional", "conditions": "RPMI-8226, 48 h, read-out: Activity"}, "RT-112 [1]": {"tested_on": "RT-112", "experiment": "Induction of apoptosis in human RT112 cells assessed as caspase 9 cleavage at 500 uM incubated for 1 hr and measured immediately after treatment by Western blot analysis", "type": "functional, cell-based", "method_in_brief": "(§2)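 RT112 seeded 300,000/well; after 24 h, 250 or 500 μM or vehicle. Cells plus floating debris harvested immediately or 24 h after treatment, lysed in RIPA with protease inhibitors. About 30 μg protein heated 10 min at 95 °C with DTT, run on SDS-PAGE. Immunoblotted for PARP and caspase 9, Ran as loading control, ECL detection.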"}, "SF-539": {"tested_on": "SF-539", "experiment": "Growth inhibition of human SF539 cells assessed as growth percent at 10 uM incubated for 48 hrs by sulforhodamine B assay relative to control", "type": "functional", "conditions": "SF-539, 48 h, read-out: Activity"}, "RT-112 [2]": {"tested_on": "RT-112", "experiment": "Induction of apoptosis in human RT112 cells assessed as increase in PARP cleavage at 500 uM incubated for 1 hr and measured immediately after treatment by Western blot analysis", "type": "functional, cell-based", "method_in_brief": "as §2"}, "MDA-MB-468": {"tested_on": "MDA-MB-468", "experiment": "Growth inhibition of human MDA-MB-468 cells assessed as growth percent at 10 uM incubated for 48 hrs by sulforhodamine B assay relative to control", "type": "functional", "conditions": "MDA-MB-468, 48 h, read-out: Activity"}, "HCT-15": {"tested_on": "HCT-15", "experiment": "Growth inhibition of human HCT15 cells assessed as growth percent at 10 uM incubated for 48 hrs by sulforhodamine B assay relative to control", "type": "functional", "conditions": "HCT-15, 48 h, read-out: Activity"}, "SNB-19": {"tested_on": "SNB-19", "experiment": "Growth inhibition of human SNB19 cells assessed as growth percent at 10 uM incubated for 48 hrs by sulforhodamine B assay relative to control", "type": "functional", "conditions": "SNB-19, 48 h, read-out: Activity"}, "MCF7": {"tested_on": "MCF7", "experiment": "Growth inhibition of human MCF7 cells assessed as growth percent at 10 uM incubated for 48 hrs by sulforhodamine B assay relative to control", "type": "functional", "conditions": "MCF7, 48 h, read-out: Activity"}, "RT-112 [3]": {"tested_on": "RT-112", "experiment": "Induction of apoptosis in human RT112 cells assessed as increase in PARP cleavage at 500 uM incubated for 1 hr measured at 24 hrs after treatment by Western blot analysis", "type": "functional, cell-based", "method_in_brief": "as §2"}, "NCI-H23": {"tested_on": "NCI-H23", "experiment": "Growth inhibition of human NCI-H23 cells assessed as growth percent at 10 uM incubated for 48 hrs by sulforhodamine B assay relative to control", "type": "functional", "conditions": "NCI-H23, 48 h, read-out: Activity"}, "786-0": {"tested_on": "786-0", "experiment": "Growth inhibition of human 786-0 cells assessed as growth percent at 10 uM incubated for 48 hrs by sulforhodamine B assay relative to control", "type": "functional", "conditions": "786-0, 48 h, read-out: Activity"}, "HCT-116": {"tested_on": "HCT-116", "experiment": "Growth inhibition of human HCT116 cells assessed as growth percent at 10 uM incubated for 48 hrs by sulforhodamine B assay relative to control", "type": "functional", "conditions": "HCT-116, 48 h, read-out: Activity"}, "RT-4 [4]": {"tested_on": "RT-4", "experiment": "Growth inhibition of human RT4 cells at 1000 uM measured after 15 to 60 mins by Celltiter-Glo luminescent cell viability assay relative to control", "type": "functional", "conditions": "read-out: GI", "method_in_brief": "as §1"}, "RT-112 [5]": {"tested_on": "RT-112", "experiment": "Cell cycle arrest in human RT112 cells assessed as increase in cell accumulation at sub-G1 phase at 250 uM incubated for 1 hr measured after culturing in normal medium for 24 hrs by propidium iodide/RNase staining based FACScan flow cytometry analysis", "type": "functional", "method_in_brief": "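Seeded at 300,000 cells/well in triplicate per treatment; 24 h later exposed to 250 or 500 μM or vehicle for 1 h. After 24 h in normal media, media plus cells were collected, washed, fixed in cold 70% ethanol (4 °C, 30 min), treated with phosphate citric acid buffer, stained with PI/RNase and gated for sub-G1 by flow cytometry.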"}, "NCI-H226": {"tested_on": "NCI-H226", "experiment": "Growth inhibition of human NCI-H226 cells assessed as growth percent at 10 uM incubated for 48 hrs by sulforhodamine B assay relative to control", "type": "functional", "conditions": "NCI-H226, 48 h, read-out: Activity"}, "Mus musculus": {"tested_on": "Mus musculus", "experiment": "Induction of urothelium exfoliation in anesthetized female mouse model assessed as effect on urothelial layer thickening at 750 to 1500 uM administered via intravesical instillation after bladder evacuation treated for 1 hr followed by repetition of the treatment after 24 hrs and measured at 24 hrs after final treatment by hematoxylin and eosin staining based analysis", "type": "organism-based", "conditions": "in vivo, other", "method_in_brief": "(§3)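 Female mice anesthetized, 1–3% isoflurane. Bladder evacuated, then 100 μL of 750 or 1500 μM in 10% DMSO/PBS (or vehicle) instilled by 24G angiocatheter. Catheter left in place for a 1 h dwell. Repeated after 24 h; mice sacrificed 24 h after final dose. Bladder histology read for urothelial height and layers.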"}, "[6]": {"experiment": "Toxicity in anesthetized female mouse model assessed as inflammation at 750 to 1500 uM administered via intravesical instillation after bladder evacuation treated for 1 hr followed by repetition of the treatment after 24 hrs and measured at 24 hrs after final treatment", "conditions": "in vivo, other", "method_in_brief": "as §3"}, "UACC-257": {"tested_on": "UACC-257", "experiment": "Growth inhibition of human UACC257 cells assessed as growth percent at 10 uM incubated for 48 hrs by sulforhodamine B assay relative to control", "type": "functional", "conditions": "UACC-257, 48 h, read-out: Activity"}, "HL-60(TB)": {"tested_on": "HL-60(TB)", "experiment": "Growth inhibition of human HL-60(TB) cells assessed as growth percent at 10 uM incubated for 48 hrs by sulforhodamine B assay relative to control", "type": "functional", "conditions": "HL-60, 48 h, read-out: Activity"}, "RT-112 [7]": {"tested_on": "RT-112", "experiment": "Growth inhibition of human RT112 cells at 1000 uM measured after 15 to 60 mins by Celltiter-Glo luminescent cell viability assay relative to control", "type": "functional", "conditions": "read-out: GI", "method_in_brief": "as §1"}, "DU-145": {"tested_on": "DU-145", "experiment": "Growth inhibition of human DU145 cells assessed as growth percent at 10 uM incubated for 48 hrs by sulforhodamine B assay relative to control", "type": "functional", "conditions": "DU-145, 48 h, read-out: Activity"}, "RT-112 [8]": {"tested_on": "RT-112", "experiment": "Growth inhibition of human RT112 cells measured after 1 hr by Celltiter-Glo luminescent cell viability assay", "type": "functional", "conditions": "RT-112, 1 h", "method_in_brief": "as §1"}, "RT-4 [9]": {"tested_on": "RT-4", "experiment": "Growth inhibition of human RT4 cells at 250 uM measured after 5 to 60 mins by Celltiter-Glo luminescent cell viability assay", "type": "functional, cell-based", "method_in_brief": "as §1"}, "RT-112 [10]": {"tested_on": "RT-112", "experiment": "Growth inhibition of human RT112 cells at 500 uM measured after 1 hr by Celltiter-Glo luminescent cell viability assay relative to control", "type": "functional", "conditions": "RT-112, 1 h, read-out: GI", "method_in_brief": "as §1"}}, "note": "Calls of active or inactive are those of the source. The rule behind the calls is not given here."}
{"smiles": "[Br-].[Br-].c1ccc([P+](CCCc2n(Cc3ccc4ccccc4c3)c3ccccc3[n+]2Cc2ccc3ccccc3c2)(c2ccccc2)c2ccccc2)cc1", "values": [{"measurement": "growth at 10 µM", "setting": "ACHN", "result": 81.4, "unit": "%"}, {"measurement": "growth at 10 µM", "setting": "HOP-92", "result": 46.3, "unit": "%"}, {"measurement": "GI50", "setting": "SW780", "result": 200, "unit": "µM"}, {"measurement": "growth at 10 µM", "setting": "RPMI-8226", "result": 6.9, "unit": "%"}, {"measurement": "Activity", "setting": "RT-112 [1]", "result": "inactive"}, {"measurement": "growth at 10 µM", "setting": "SF-539", "result": 36.8, "unit": "%"}, {"measurement": "Activity", "setting": "RT-112 [2]", "result": "Active"}, {"measurement": "growth at 10 µM", "setting": "MDA-MB-468", "result": 34.5, "unit": "%"}, {"measurement": "growth at 10 µM", "setting": "HCT-15", "result": 85.5, "unit": "%"}, {"measurement": "growth at 10 µM", "setting": "SNB-19", "result": 38.5, "unit": "%"}, {"measurement": "growth at 10 µM", "setting": "MCF7", "result": 73.9, "unit": "%"}, {"measurement": "Activity", "setting": "RT-112 [3]", "result": "Active"}, {"measurement": "growth at 10 µM", "setting": "NCI-H23", "result": 44, "unit": "%"}, {"measurement": "growth at 10 µM", "setting": "786-0", "result": 70.8, "unit": "%"}, {"measurement": "growth at 10 µM", "setting": "HCT-116", "result": 24.2, "unit": "%"}, {"measurement": "inhibition of growth at 1000 µM", "setting": "RT-4 [4]", "result": 100, "unit": "%"}, {"measurement": "Activity", "setting": "RT-112 [5]", "result": "Active"}, {"measurement": "growth at 10 µM", "setting": "NCI-H226", "result": 83.5, "unit": "%"}, {"measurement": "Activity", "setting": "Mus musculus", "result": "Non-Toxic"}, {"measurement": "Activity", "setting": "[6]", "result": "Non-Toxic"}, {"measurement": "growth at 10 µM", "setting": "UACC-257", "result": 84, "unit": "%"}, {"measurement": "growth at 10 µM", "setting": "HL-60(TB)", "result": 22.6, "unit": "%"}, {"measurement": "inhibition of growth at 1000 µM", "setting": "RT-112 [7]", "result": 100, "unit": "%"}, {"measurement": "growth at 10 µM", "setting": "DU-145", "result": 82.1, "unit": "%"}, {"measurement": "GI50", "setting": "RT-112 [8]", "result": 200, "unit": "µM"}, {"measurement": "growth inhibition (GI)", "setting": "RT-4 [9]", "result": "Active"}, {"measurement": "inhibition of growth at 500 µM", "setting": "RT-112 [10]", "result": 100, "unit": "%"}]}
